Calls of active or inactive are those of the source. The rule behind the calls is not given here.
Assays:
cells = assay type: functional; settings: Homo sapiens, 68 h
[1] = target: Serine/threonine-protein kinase B-raf (Homo sapiens, UniProt P15056, V600E); assay: Inhibition of BRAF V600E mutant (unknown origin) after 1 to 1.5 hrs by FRET-based Z'-Lyte assay
Summary of the method: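 Z′-Lyte FRET cascade assay in 10 μL. Incubated 1 h at room temperature, then development reagent 1 h, then stop reagent. Controls: phospho-peptide, no ATP, and 4% DMSO solution. Means of 2 independent experiments.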

[2] = target: T1, Epidermal growth factor receptor (Homo sapiens, UniProt P00533); assay: Inhibition of EGFR (unknown origin) after 1 to 1.5 hrs by FRET-based Z'-Lyte assay
T1 sequence (P00533 whole entry): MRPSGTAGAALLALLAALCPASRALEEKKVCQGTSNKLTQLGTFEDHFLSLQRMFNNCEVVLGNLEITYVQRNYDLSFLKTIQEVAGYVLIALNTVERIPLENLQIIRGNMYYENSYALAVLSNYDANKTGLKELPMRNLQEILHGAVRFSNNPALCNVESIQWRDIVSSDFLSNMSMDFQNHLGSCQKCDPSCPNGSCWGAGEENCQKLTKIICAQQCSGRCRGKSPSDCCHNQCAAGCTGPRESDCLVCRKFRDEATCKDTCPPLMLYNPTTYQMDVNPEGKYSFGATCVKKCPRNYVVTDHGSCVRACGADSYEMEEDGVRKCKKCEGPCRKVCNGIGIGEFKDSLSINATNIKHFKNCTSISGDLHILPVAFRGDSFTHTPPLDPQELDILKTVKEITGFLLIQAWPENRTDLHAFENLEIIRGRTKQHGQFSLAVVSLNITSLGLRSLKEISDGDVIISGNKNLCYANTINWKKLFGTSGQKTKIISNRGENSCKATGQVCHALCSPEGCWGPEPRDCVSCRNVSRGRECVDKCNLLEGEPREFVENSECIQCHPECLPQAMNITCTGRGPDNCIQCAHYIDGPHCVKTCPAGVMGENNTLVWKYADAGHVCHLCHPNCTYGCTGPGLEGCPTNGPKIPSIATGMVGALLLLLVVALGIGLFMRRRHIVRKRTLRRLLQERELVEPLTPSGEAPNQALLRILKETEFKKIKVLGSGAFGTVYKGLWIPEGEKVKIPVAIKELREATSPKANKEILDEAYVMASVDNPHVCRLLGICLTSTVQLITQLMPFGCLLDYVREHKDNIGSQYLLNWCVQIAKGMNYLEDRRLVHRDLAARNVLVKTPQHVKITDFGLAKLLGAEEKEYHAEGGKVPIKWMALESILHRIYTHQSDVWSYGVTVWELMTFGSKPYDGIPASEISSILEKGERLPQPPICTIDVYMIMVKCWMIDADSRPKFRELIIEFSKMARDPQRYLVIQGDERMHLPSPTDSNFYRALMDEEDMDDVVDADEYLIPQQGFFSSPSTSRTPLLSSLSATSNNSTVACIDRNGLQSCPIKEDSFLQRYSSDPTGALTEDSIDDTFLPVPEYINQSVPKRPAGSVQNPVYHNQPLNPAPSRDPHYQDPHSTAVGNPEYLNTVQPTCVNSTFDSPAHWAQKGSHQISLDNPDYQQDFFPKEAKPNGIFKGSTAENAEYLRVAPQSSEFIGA

SK-MEL-28 = assay: cells; assay type: functional, cell-based; settings: Homo sapiens, SK-MEL-28, 68 h
Homo sapiens [3] = organism: Homo sapiens; assay: Inhibition of MAPK-mediated ERK phosphorylation at Thr202/Tyr204 in human SK-MEL-28-PR30 cells at 1 uM after 24 hrs by Western blotting analysis; assay type: cell-based
Summary of the method: (§1)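 Time-course western blot with treatment at 1.0 μM. SK-MEL-28-PR30 or WiDr cells exposed for 2, 24 and 48 h. RIPA lysates quantified by BCA, equal protein blotted on PVDF, and probed for phospho-ERK (T202/Y204), total ERK and GAPDH.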

Homo sapiens [4] = organism: Homo sapiens; assay: Inhibition of MAPK-mediated ERK phosphorylation at Thr202/Tyr204 in human SK-MEL-28-PR30 cells at 1 uM after 48 hrs by Western blotting analysis; assay type: cell-based
Summary of the method: as §1

HT-29 [5] = assay: Antiproliferative activity against human HT-29 cells harboring BRAF V600E mutant and EGFR after 68 hrs […]; assay type: functional, cell-based; settings: HT-29, 68 h
HCT-116 = assay: Antiproliferative activity against human HCT116 cells harboring wild-type BRAF and EGFR after 68 hrs […]; assay type: functional, cell-based; settings: HCT-116, 68 h
WiDr [6] = assay: Antiproliferative activity against human WiDr cells harboring BRAF V600E mutant and EGFR after 68 hrs […]; assay type: functional, cell-based
COLO 205 = assay: Antiproliferative activity against human COLO205 cells harboring BRAF V600E mutant and EGFR after 68 hrs by MTS assay; assay type: functional, cell-based; settings: COLO 205, 68 h
LoVo = assay: Antiproliferative activity against human LoVo cells harboring wild-type BRAF after 68 hrs by […]; assay type: functional, cell-based
Homo sapiens [7] = organism: Homo sapiens; assay: Effect on total EGFR protein level in human SK-MEL-28-PR30 cells after 2 hrs by Western blotting analysis; assay type: functional, cell-based
Summary of the method: (§2)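 1 × 10⁶ cells seeded overnight in 6-cm dishes, then treated 2 h with 3, 1 or 0.3 μM in fresh medium; 1‰ DMSO as control. RIPA lysates, protein quantified by BCA, equal loads run on PVDF blots. Blocked 1 h at room temperature, then probed for EGFR, phospho-EGFR (Tyr1068), ERK, phospho-ERK (T202/Y204) and GAPDH.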

[8] = target: T1, Epidermal growth factor receptor; assay: Inhibition of EGFR phosphorylation at Tyr1068 in human A375 cells after 2 hrs by Western blotting analysis; assay type: cell-based; settings: A-375
Summary of the method: as §2

WiDr [9] = assay: Inhibition of MAPK-mediated ERK phosphorylation at Thr202/Tyr204 in human WiDr cells at 1 uM after 2 to 48 hrs by Western blotting analysis; assay type: cell-based
Summary of the method: as §1

Homo sapiens [10] = organism: Homo sapiens; assay: Effect on total ERK protein level in human SK-MEL-28-PR30 cells after 2 hrs by Western blotting analysis; assay type: functional, cell-based
Summary of the method: as §2

HT-29 [11] = assay: Inhibition of MAPK-mediated ERK phosphorylation at Thr202/Tyr204 in human HT-29 cells after 2 hrs by Western blotting analysis; assay type: cell-based
Summary of the method: as §2

[12] = target: Receptor tyrosine-protein kinase erbB-2 (Homo sapiens) (UniProt P04626); assay: Inhibition of ERBB2 (unknown origin) at 1 uM by KINOMEscan assay
Receptor tyrosine-protein kinase erbB-2 (Homo sapiens), sequence (P04626 whole entry): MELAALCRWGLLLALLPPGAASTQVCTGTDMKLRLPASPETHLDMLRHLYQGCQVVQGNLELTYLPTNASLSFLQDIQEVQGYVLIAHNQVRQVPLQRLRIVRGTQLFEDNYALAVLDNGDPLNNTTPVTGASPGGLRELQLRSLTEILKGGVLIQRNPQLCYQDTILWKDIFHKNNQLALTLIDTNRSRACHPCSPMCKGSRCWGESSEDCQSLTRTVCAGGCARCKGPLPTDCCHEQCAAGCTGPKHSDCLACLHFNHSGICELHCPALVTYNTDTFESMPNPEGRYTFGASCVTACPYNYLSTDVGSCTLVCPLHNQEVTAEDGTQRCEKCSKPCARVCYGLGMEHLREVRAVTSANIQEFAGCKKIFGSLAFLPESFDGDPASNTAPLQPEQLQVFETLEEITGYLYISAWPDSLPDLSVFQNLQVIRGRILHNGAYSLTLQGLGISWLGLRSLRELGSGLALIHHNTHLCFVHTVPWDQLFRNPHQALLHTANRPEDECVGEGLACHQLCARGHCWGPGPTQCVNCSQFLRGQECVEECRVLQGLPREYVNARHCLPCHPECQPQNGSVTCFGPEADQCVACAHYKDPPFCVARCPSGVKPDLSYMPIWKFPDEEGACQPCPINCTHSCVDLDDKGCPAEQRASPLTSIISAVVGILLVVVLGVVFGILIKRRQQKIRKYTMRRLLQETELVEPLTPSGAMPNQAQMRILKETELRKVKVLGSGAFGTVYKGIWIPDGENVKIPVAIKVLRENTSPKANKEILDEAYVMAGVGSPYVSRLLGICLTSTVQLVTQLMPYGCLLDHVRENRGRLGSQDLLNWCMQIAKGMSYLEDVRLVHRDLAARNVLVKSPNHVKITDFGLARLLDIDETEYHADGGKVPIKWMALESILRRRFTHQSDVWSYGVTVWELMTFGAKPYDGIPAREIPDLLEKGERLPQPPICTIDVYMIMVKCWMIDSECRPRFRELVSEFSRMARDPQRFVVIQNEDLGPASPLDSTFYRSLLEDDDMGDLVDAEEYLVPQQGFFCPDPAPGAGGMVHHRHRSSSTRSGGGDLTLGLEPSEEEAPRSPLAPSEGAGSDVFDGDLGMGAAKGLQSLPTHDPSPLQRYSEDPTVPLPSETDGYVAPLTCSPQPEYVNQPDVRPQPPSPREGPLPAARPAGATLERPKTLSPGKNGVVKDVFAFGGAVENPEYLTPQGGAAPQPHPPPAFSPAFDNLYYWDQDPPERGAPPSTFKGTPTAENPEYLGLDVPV
Summary of the method: (§3)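 KINOMEscan binding screen across a panel of 456 kinases (including 395 distinct wild-type kinases), with test compound at 1.0 μM.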

WiDr [13] = assay: Inhibition of MAPK-mediated ERK phosphorylation at Thr202/Tyr204 in human WiDr cells after 2 hrs by Western blotting analysis; assay type: cell-based
Summary of the method: as §2

Homo sapiens [14] = organism: Homo sapiens; assay: Inhibition of MAPK-mediated ERK phosphorylation at Thr202/Tyr204 in human SK-MEL-28-PR30 cells after 2 hrs by Western blotting analysis; assay type: cell-based
Summary of the method: as §2

[15] = target: T1, Epidermal growth factor receptor; assay: Inhibition of EGFR phosphorylation at Tyr1068 in human SK-MEL-28-PR30 cells after 2 hrs by Western blotting analysis; assay type: cell-based
Summary of the method: as §2

[16] = target: T1, Epidermal growth factor receptor; assay: Inhibition of EGFR phosphorylation at Tyr1068 in human HT-29 cells after 2 hrs by Western blotting analysis; assay type: cell-based
Summary of the method: as §2

[17] = target: T1, Epidermal growth factor receptor; assay: Inhibition of EGFR phosphorylation at Tyr1068 in human WiDr cells after 2 hrs by Western blotting analysis; assay type: cell-based
Summary of the method: as §2

[18] = target: Receptor tyrosine-protein kinase erbB-4 (Homo sapiens) (UniProt Q15303); assay: Inhibition of ERBB4 (unknown origin) at 1 uM by KINOMEscan assay
Summary of the method: as §3

[19] = target: Platelet-derived growth factor receptor beta (Homo sapiens) (UniProt P09619); assay: Inhibition of PDGFRbeta (unknown origin) at 1 uM by KINOMEscan assay
Platelet-derived growth factor receptor beta (Homo sapiens), sequence (P09619 whole entry): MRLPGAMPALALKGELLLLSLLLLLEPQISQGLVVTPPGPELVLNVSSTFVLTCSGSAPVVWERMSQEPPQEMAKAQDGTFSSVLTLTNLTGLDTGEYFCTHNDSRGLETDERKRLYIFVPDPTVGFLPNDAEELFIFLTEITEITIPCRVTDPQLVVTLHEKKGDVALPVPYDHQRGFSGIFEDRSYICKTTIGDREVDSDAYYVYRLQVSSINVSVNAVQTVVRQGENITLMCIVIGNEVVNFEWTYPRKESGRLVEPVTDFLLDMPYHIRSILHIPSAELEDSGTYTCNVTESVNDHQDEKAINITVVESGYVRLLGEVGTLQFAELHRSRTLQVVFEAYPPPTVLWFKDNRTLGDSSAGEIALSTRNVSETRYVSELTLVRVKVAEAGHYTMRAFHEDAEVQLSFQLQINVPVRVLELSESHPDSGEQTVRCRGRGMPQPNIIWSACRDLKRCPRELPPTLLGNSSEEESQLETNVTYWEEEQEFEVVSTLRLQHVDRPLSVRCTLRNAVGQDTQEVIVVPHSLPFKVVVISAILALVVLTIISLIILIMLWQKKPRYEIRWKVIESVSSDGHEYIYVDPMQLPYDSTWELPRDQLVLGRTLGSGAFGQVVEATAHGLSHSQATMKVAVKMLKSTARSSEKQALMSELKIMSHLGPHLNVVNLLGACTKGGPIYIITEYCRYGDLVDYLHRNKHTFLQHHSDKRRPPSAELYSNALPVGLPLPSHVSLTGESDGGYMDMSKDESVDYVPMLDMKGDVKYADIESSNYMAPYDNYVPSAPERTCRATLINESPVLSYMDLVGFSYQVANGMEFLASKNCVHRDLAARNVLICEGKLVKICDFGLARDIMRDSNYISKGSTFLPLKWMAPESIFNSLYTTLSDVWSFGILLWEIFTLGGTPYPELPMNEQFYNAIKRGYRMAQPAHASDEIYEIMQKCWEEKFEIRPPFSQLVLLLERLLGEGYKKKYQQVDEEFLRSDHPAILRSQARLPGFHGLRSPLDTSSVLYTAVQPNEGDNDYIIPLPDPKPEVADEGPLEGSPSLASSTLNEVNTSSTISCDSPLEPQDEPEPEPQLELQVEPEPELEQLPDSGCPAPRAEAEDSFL
Summary of the method: as §3

A-375 = assay: Inhibition of MAPK-mediated ERK phosphorylation at Thr202/Tyr204 in human A375 cells after 2 hrs by Western blotting analysis; assay type: cell-based
Summary of the method: as §2

Serine/threonine-protein kinase B-raf, sequence (P15056 2-766 V600E limits assumed): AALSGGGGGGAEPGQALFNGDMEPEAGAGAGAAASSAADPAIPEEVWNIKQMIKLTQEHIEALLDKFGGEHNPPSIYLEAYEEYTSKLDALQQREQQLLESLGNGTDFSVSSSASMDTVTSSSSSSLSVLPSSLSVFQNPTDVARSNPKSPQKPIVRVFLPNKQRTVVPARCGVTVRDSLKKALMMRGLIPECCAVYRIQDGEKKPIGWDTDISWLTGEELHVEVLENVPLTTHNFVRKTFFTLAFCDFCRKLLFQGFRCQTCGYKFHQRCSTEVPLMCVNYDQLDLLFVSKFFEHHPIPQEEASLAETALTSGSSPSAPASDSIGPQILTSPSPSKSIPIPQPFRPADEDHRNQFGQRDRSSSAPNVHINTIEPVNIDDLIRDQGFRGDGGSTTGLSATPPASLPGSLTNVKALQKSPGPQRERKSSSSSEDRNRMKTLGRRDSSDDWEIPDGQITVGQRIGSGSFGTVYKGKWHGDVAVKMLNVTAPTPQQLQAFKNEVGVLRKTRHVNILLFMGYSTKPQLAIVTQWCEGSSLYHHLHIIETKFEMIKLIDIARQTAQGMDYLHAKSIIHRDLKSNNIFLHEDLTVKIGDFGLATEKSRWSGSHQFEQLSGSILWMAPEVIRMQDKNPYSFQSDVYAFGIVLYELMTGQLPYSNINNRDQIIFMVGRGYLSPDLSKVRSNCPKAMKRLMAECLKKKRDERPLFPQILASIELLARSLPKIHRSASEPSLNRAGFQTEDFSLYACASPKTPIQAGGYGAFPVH

| SMILES | IC50 (cells) | IC50 [1] | IC50 [2] | IC50 (SK-MEL-28) | other results |
| --- | --- | --- | --- | --- | --- |
| CNc1ncc(C(=O)Nc2cc(C(=O)Nc3ccc(CN4CCN(C)CC4)c(C(F)(F)F)c3)ccc2C)cn1 | 2750 nM | 290 nM | 120 nM | > 20000 nM |  |
| Cc1ccc(C(=O)Nc2ccc(CN3CCN(C)CC3)c(C(F)(F)F)c2)cc1NC(=O)c1cnc(NC2CC2)nc1 | 1440 nM | 390 nM | 44 nM | 2960 nM |  |
| CCNc1ncc(C(=O)Nc2cc(C(=O)Nc3ccc(CN4CCN(C)CC4)c(C(F)(F)F)c3)ccc2C)cn1 | 2400 nM | 510 nM | 130 nM | 1090 nM |  |
| CCc1ccc(C(=O)Nc2ccc(CN3CCN(C)CC3)c(C(F)(F)F)c2)cc1NC(=O)c1cnc2[nH]ccc2c1 | 490 nM | 360 nM | 99 nM | 910 nM |  |
| Cc1ccc(C(=O)Nc2ccc(CN3CCN(C)CC3)c(C(F)(F)F)c2)cc1NC(=O)c1ccccn1 | 10700 nM | 573 nM |  | > 20000 nM |  |
| Cc1ccc(C(=O)Nc2ccc(CN3CCN(C)CC3)c(C(F)(F)F)c2)cc1NC(=O)c1cnc(N)nc1 | 1890 nM | 410 nM | 43 nM | 1840 nM |  |
| Cc1ccc(C(=O)Nc2ccc(CN3CCN(C)CC3)c(C(F)(F)F)c2)cc1NC(=O)c1ccc2[nH]ccc2c1 | 3040 nM | 220 nM | > 10000 nM | 4430 nM |  |
| Cc1ccc(C(=O)Nc2ccc(CN3CCN(C)CC3)c(C(F)(F)F)c2)cc1NC(=O)c1cnc(NC2CCCC2)nc1 | 1240 nM | 230 nM | 33 nM | 2040 nM |  |
| Cc1ccc(C(=O)Nc2ccc(CN3CCN(C)CC3)c(C(F)(F)F)c2)cc1NC(=O)c1cnc(N(C)C)nc1 | 2490 nM | 300 nM | 5540 nM | 6960 nM |  |
| CCCS(=O)(=O)Nc1ccc(F)c(C(=O)c2c[nH]c3ncc(-c4ccc(Cl)cc4)cc23)c1F [VEMURAFENIB] | > 20000 nM |  |  | 480 nM | inhibition (Homo sapiens [3]): inactive; inhibition (Homo sapiens [4]): inactive |
| Cc1ccc(C(=O)Nc2ccc(CN3CCN(C)CC3)c(C(F)(F)F)c2)cc1NC(=O)c1ccncc1 | > 20000 nM | 110 nM | > 10000 nM | > 20000 nM |  |
| Cc1ccc(C(=O)Nc2ccc(CN3CCN(C)CC3)c(C(F)(F)F)c2)cc1NC(=O)c1cnc(NC2CCCCC2)nc1 | 2730 nM | 37 nM | 47 nM | 2380 nM |  |
| Cc1ccc(C(=O)Nc2ccc(CN3CCN(C)CC3)c(C(F)(F)F)c2)cc1NC(=O)c1ccc(O)nc1 | > 20000 nM | > 10000 nM | 1330 nM | > 20000 nM |  |
| Cc1ccc(C(=O)Nc2ccc(CN3CCN(C)CC3)c(C(F)(F)F)c2)cc1NC(=O)c1cnc2[nH]ncc2c1 | 780 nM | 48 nM | 30 nM | 540 nM | IC50 (HT-29 [5]): 780 nM; IC50 (HCT-116): 1380 nM; IC50 (WiDr [6]): 1350 nM; IC50 (COLO 205): 360 nM; IC50 (LoVo): 480 nM |
| Cc1ccc(C(=O)Nc2ccc(CN3CCN(C)CC3)c(C(F)(F)F)c2)cc1NC(=O)c1cncnc1 | > 20000 nM | 670 nM | 1920 nM | > 20000 nM |  |
| CC(C)c1ccc(C(=O)Nc2ccc(CN3CCN(C)CC3)c(C(F)(F)F)c2)cc1NC(=O)c1cnc2[nH]ccc2c1 | 1900 nM | 290 nM | 160 nM | 2270 nM |  |
| Cc1ccc(C(=O)Nc2ccc(CN3CCN(C)CC3)c(C(F)(F)F)c2)cc1NC(=O)c1cnc(Nc2ccccc2)nc1 | 900 nM | 210 nM | 6 nM | 1700 nM |  |
| Cc1ccc(C(=O)Nc2ccc(CN3CCN(C)CC3)c(C(F)(F)F)c2)cc1NC(=O)c1ccccc1 | 5030 nM | 240 nM | > 10000 nM | 6910 nM |  |
| Cc1ccc(C(=O)Nc2ccc(CN3CCN(C)CC3)c(C(F)(F)F)c2)cc1NC(=O)c1cnc(NC(C)C)nc1 | 860 nM | 340 nM | 43 nM | 1730 nM |  |
| Cc1ccc(C(=O)Nc2ccc(CN3CCN(C)CC3)c(C(F)(F)F)c2)cc1NC(=O)c1cnc2[nH]ccc2c1 | 450 nM | 51 nM | 8 nM | 130 nM | IC50 (HT-29 [5]): 480 nM; inhibition (Homo sapiens [7]): Dose-dependent effect; inhibition [8]: Dose-dependent effect; IC50 (HCT-116): 1330 nM; inhibition (WiDr [9]): Active; inhibition (Homo sapiens [10]): Dose-dependent effect; IC50 (WiDr [6]): 670 nM; inhibition (HT-29 [11]): Dose-dependent effect; inhibition [12]: Active; inhibition (WiDr [13]): Dose-dependent effect; inhibition (Homo sapiens [14]): Dose-dependent effect; inhibition [15]: Dose-dependent effect; inhibition [16]: Dose-dependent effect; inhibition [17]: Dose-dependent effect; IC50 (COLO 205): 220 nM; inhibition [18]: Active; IC50 (LoVo): 170 nM; inhibition [19]: Active; inhibition (Homo sapiens [4]): Active; inhibition (A-375): Dose-dependent effect |
| Cc1ccc(C(=O)Nc2ccc(CN3CCN(C)CC3)c(C(F)(F)F)c2)cc1NC(=O)c1cnccn1 | > 20000 nM | 280 nM | 3900 nM | > 20000 nM |  |
| CN1CCN(Cc2ccc(NC(=O)c3cccc(NC(=O)c4cnc5[nH]ccc5c4)c3)cc2C(F)(F)F)CC1 | 1730 nM | 48 nM | 680 nM | 1070 nM |  |
| Cc1ccc(C(=O)Nc2ccc(CN3CCN(C)CC3)c(C(F)(F)F)c2)cc1NC(=O)c1cccnc1 | > 20000 nM | 551 nM | 550 nM | 14000 nM |  |

Source: ChEMBL document CHEMBL3233006 (J Med Chem, 2014)
